In ChEMBL document CHEMBL1130056, “Novel and selective partial agonists of 5-HT3 receptors. 2. Synthesis and biological evaluation of piperazinopyridopyrrolopyrazines, piperazinopyrroloquinoxalines, and piperazinopyridopyrroloquinoxalines” (J Med Chem, 1997):

Assays:
[1] = molecular target: 5-hydroxytryptamine receptor 2A (Bos taurus, UniProt Q75Z89); test: Binding affinity against 5-hydroxytryptamine 2A receptor was measured using [3H]ketanserin as radioligand
In short: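 Bovine frontal cortex membranes (0.6 mg protein/mL) with 0.8 nM [3H]ketanserin and 100 nM WB4101, 37 °C for 30 min, in 50 mM Tris-HCl pH 7.4 plus 5 mM MgCl2, 10 mM NaCl, 0.5 mM EDTA, 10 μM pargyline. 10 μM spiperone defined nonspecific binding. Reported as log IC50 ± SEM.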

[2] = molecular target: 5-hydroxytryptamine receptor 1D (Sus scrofa, UniProt P79400); test: Binding affinity against 5-hydroxytryptamine 1D receptor was measured using [3H]5-HT as radioligand
In short: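 Pig frontal cortex and striatum membranes (0.8 mg protein/mL), 2 nM [3H]-5-OH-tryptamine with 1 μM spiperone and 50 nM mesulergine, 25 °C, 30 min, 50 mM Tris-HCl pH 7.4, 4 mM CaCl2, 10 μM pargyline. Nonspecific binding with 10 μM 5-HT. Expressed as log IC50 ± SEM.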

[3] = molecular target: 5-hydroxytryptamine receptor 1B (Rattus norvegicus, UniProt P28564); test: Binding affinity towards 5-hydroxytryptamine 1B receptor was measured using [3H]5-HT as radioligand
In short: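 Rat frontal cortex and striatum membranes (0.8 mg protein/mL), 2 nM [3H]-5-OH-tryptamine, 1 μM spiperone, 50 nM mesulergine; 25 °C, 30 min; 50 mM Tris-HCl pH 7.4, 4 mM CaCl2, 10 μM pargyline. Nonspecific binding with 10 μM propranolol. Expressed as log IC50 ± SEM.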

[4] = molecular target: Serotonin 3 (5-HT3) receptor; test: Binding affinity against 5-hydroxytryptamine 3 receptor was measured using [3H]granisetron as radioligand; assay type: protein-complex assay
[5] = molecular target: 5-hydroxytryptamine receptor 2C (Sus scrofa); test: Binding affinity against 5-Hydroxytryptamine 2C Receptor was measured using [3H]N-methyl-mesulergine as radioligand
[6] = molecular target: 5-hydroxytryptamine receptor 1A (Bos taurus); test: Binding affinity against 5-hydroxytryptamine 1A receptor was measured using [3H]8-OH-DPAT as radioligand
NG108-15 = test: In Vitro 5-HT3 agonist activity on the [14C]guanidinium accumulation in NG 108-15 cells.; assay type: functional, cell-based; conditions: Murinae
In short: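 NG 108-15 cells grown 2 days, washed, then incubated 10 min at 37 °C in HEPES buffer pH 7.4 with 10 mM guanidinium chloride, 200–250 nCi [14C]guanidinium, 10 μM substance P and drug. After ice-cold choline wash, cells dissolved in NaOH and radioactivity counted. EC50 from triplicates per concentration; mean ± SEM of three determinations.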

Rattus norvegicus [7] = test: In Vivo 5-HT3 agonist activity in the Von Bezold-Jarisch reflex decrease in heart rate in rats at 120 (ug/kg) dose.; assay type: functional
In short: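 Fasted male Crl:CD(SD)BR rats (280–320 g) under urethane (1.25 g/kg ip); heart rate from cannulated carotid artery. Compound in saline given iv via jugular cannula. Read-out is fall in heart rate as percent of pre-treatment baseline.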

Rattus norvegicus [8] = test: In Vivo 5-HT3 antagonist activity in the Von Bezold-Jarisch reflex in rats and percent inhibition of bradycardia induced by 5-HT was reported; assay type: functional; conditions: read-out: ID50 (the source's name)
In short: (§1)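 Urethane-anesthetized (1.25 g/kg ip) fasted male Crl:CD(SD)BR rats; heart rate from carotid cannula. Compound in saline iv via jugular vein, usually 5 min before 5-HT bolus (30 μg/kg iv).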

Rattus norvegicus [9] = test: In Vivo 5-HT3 antagonist activity in the Von Bezold-Jarisch reflex in rats at intravenous dose of 60 (ug/kg); assay type: functional; in short: as §1

Chain of 5-hydroxytryptamine receptor 2A (Q75Z89 whole entry): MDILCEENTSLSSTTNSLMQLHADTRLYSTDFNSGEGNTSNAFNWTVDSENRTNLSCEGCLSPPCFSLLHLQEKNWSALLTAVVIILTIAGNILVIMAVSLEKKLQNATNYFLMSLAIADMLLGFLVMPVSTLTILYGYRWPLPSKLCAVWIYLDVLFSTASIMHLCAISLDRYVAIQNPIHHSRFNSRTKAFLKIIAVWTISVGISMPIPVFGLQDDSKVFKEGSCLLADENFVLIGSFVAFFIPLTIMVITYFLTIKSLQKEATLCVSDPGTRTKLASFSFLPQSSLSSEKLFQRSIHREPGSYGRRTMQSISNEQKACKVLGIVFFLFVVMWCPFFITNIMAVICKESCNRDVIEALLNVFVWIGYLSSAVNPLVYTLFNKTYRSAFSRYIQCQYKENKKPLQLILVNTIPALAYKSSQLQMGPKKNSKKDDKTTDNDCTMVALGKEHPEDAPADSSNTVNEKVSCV
Chain of 5-hydroxytryptamine receptor 1B (P28564 whole entry): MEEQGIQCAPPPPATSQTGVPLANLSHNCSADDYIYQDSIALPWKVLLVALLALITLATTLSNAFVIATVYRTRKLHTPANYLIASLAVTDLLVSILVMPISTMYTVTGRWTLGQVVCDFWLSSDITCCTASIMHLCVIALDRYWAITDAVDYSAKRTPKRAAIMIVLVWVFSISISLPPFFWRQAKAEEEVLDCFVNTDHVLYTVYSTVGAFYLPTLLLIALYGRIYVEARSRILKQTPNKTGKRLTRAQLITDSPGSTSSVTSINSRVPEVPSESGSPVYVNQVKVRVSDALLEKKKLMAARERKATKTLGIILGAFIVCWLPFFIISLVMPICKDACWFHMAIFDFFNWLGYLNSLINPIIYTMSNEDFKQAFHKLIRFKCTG
Chain of 5-hydroxytryptamine receptor 1D (P79400 whole entry): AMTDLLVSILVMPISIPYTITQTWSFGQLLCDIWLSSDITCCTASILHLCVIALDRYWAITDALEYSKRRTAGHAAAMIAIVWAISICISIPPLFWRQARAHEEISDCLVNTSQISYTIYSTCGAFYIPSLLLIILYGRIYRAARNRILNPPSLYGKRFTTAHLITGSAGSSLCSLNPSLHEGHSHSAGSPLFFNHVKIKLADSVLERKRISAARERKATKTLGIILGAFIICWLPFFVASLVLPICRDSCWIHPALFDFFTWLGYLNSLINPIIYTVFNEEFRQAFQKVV

## Fc1ccc(CN2CCN(c3nc4cccnc4n4cccc34)CC2)cc1
[1]
  IC50: 43.7 µM
[2]
  IC50: 83.2 µM
[3]
  IC50: 56.2 µM
[4]
  -Log IC50: 8.58
[5]
  IC50: 5.25 µM
[6]
  IC50: 6.76 µM

## c1ccc(CN2CCN(c3ncccc3-n3cccc3)CC2)cc1
[1]
  IC50: 7.41 µM
[2]
  IC50: 11 µM
[3]
  IC50: 26.3 µM
[4]
  -Log IC50: 7.34

## NCCc1c[nH]c2ccc(O)cc12 [SEROTONIN]
NG108-15
  EC50: 0.293 µM

## c1cnc2c(c1)nc(N1CCNCC1)c1cccn12
[1]
  IC50: 14.5 µM
[2]
  IC50: 1.7 µM
[3]
  IC50: 0.151 µM
[4]
  -Log IC50: 8.83

## c1cc2c(N3CCNCC3)nc3ccsc3n2c1
[4]
  -Log IC50: 7.92

## COc1ccc2c(c1)nc(N1CCN(Cc3ccc(F)cc3)CC1)c1cccn12
[1]
  IC50: > 100 µM
[2]
  IC50: > 100 µM
NG108-15
  EC50: 0.104 µM
[3]
  IC50: 69.2 µM
[4]
  -Log IC50: 8.18
Rattus norvegicus [7]
  Inhibition: 0%
Rattus norvegicus [8]
  ED50: 0.0754 mg/kg

## c1cnc2ccc3nc(N4CCN(Cc5ccc6c(c5)OCO6)CC4)c4cccn4c3c2c1
[1]
  IC50: 20 µM
[2]
  IC50: 39.8 µM
[3]
  IC50: 58.9 µM
[4]
  -Log IC50: 7.55

## C=CCN1CCN(c2nc3ccc4ncccc4c3n3cccc23)CC1
[1]
  IC50: 21.4 µM
[2]
  IC50: 5.75 µM
[3]
  IC50: 19.5 µM
[4]
  -Log IC50: 7.71

## C=CCN1CCN(c2nc3cccnc3n3cccc23)CC1
[1]
  IC50: 25.1 µM
[2]
  IC50: 0.955 µM
[3]
  IC50: 0.204 µM
[4]
  -Log IC50: 11.4
[5]
  IC50: 0.372 µM
[6]
  IC50: 0.117 µM

## CN1CCN(c2nc3cccnc3n3cccc23)CC1
[1]
  IC50: 7.94 µM
[2]
  IC50: 0.955 µM
[3]
  IC50: 0.245 µM
[4]
  -Log IC50: 9.01
[5]
  IC50: 0.275 µM
[6]
  IC50: 0.0977 µM

## Clc1ccc(CN2CCN(c3nc4cccnc4n4cccc34)CC2)c(Cl)c1
[1]
  IC50: > 100 µM
[2]
  IC50: > 100 µM
[3]
  IC50: 77.6 µM
[4]
  -Log IC50: 5.89

## CN1CCN(c2nc3cc(C(F)(F)F)ccc3n3cccc23)CC1
[4]
  -Log IC50: 5.88

## Fc1ccc(CN2CCN(Cc3nc4ccccc4n4cccc34)CC2)cc1
[1]
  IC50: 17 µM
[2]
  IC50: 85.1 µM
[3]
  IC50: 31.6 µM
[4]
  -Log IC50: 5.59

## Clc1ccc2c(c1)nc(N1CCN(Cc3ccccc3)CC1)c1cccn12
[1]
  IC50: > 100 µM
[2]
  IC50: > 100 µM
NG108-15
  EC50: 0.052 µM
[3]
  IC50: 19.1 µM
[4]
  -Log IC50: 9.54
Rattus norvegicus [7]
  Inhibition: 0%
Rattus norvegicus [8]
  ED50: 0.0312 mg/kg

## Clc1ccc2nc(N3CCN(Cc4ccccc4)CC3)c3cccn3c2c1
[1]
  IC50: > 100 µM
[2]
  IC50: > 100 µM
[3]
  IC50: > 100 µM
[4]
  -Log IC50: 7.69
[5]
  IC50: 44.7 µM
[6]
  IC50: 89.1 µM

## COc1ccc2c(c1)nc(N1CCN(CCCCn3cccn3)CC1)c1cccn12
[1]
  IC50: 1.62 µM
[2]
  IC50: > 100 µM
[3]
  IC50: 3.55 µM
[4]
  -Log IC50: < 4

## c1cnc2c(c1)nc(N1CCN(Cc3ccc4c(c3)OCO4)CC1)c1cccn12
[1]
  IC50: 45.7 µM
[2]
  IC50: > 100 µM
[3]
  IC50: 49 µM
[4]
  -Log IC50: 9.1

## CCOC(=O)N1CCN(c2nc3cccnc3n3cccc23)CC1
[1]
  IC50: > 100 µM
[2]
  IC50: > 100 µM
[3]
  IC50: > 100 µM
[4]
  -Log IC50: 4.55

## Fc1ccc(CN2CCN(c3nc4sccc4n4cccc34)CC2)cc1
[3]
  IC50: > 100 µM
[4]
  -Log IC50: 8.93

## COc1ccc2nc(N3CCN(Cc4ccccc4)CC3)c3cccn3c2n1
[1]
  IC50: 70.8 µM
[2]
  IC50: > 100 µM
[3]
  IC50: > 100 µM
[4]
  -Log IC50: 7.85

## Cc1ccnc2c1nc(N1CCN(Cc3ccccc3)CC1)c1cccn12
[1]
  IC50: 51.3 µM
[2]
  IC50: > 100 µM
[3]
  IC50: 43.7 µM
[4]
  -Log IC50: 5.52
[5]
  IC50: 57.5 µM
[6]
  IC50: 50.1 µM

## Cc1ccc2c(c1)nc(N1CCN(Cc3ccc(F)cc3)CC1)c1cccn12
[1]
  IC50: > 100 µM
[2]
  IC50: > 100 µM
[3]
  IC50: 10 µM
[4]
  -Log IC50: 7.87
[5]
  IC50: > 100 µM
[6]
  IC50: 12.9 µM

## Fc1ccc(CN2CCN(c3nc4ccccc4n4cccc34)CC2)cc1
[1]
  IC50: 46.8 µM
[2]
  IC50: > 100 µM
[3]
  IC50: 38 µM
[4]
  -Log IC50: 8.62

## c1ccc(CN2CCN(c3nc4ccsc4n4cccc34)CC2)cc1
NG108-15
  EC50: 0.011 µM
Rattus norvegicus [9]
  Inhibition: 42%
[4]
  -Log IC50: 8.85
Rattus norvegicus [7]
  Inhibition: 40%

## c1ccc(COc2ccc3nc(N4CCN(Cc5ccccc5)CC4)c4cccn4c3n2)cc1
[1]
  IC50: > 100 µM
[2]
  IC50: > 100 µM
[3]
  IC50: > 100 µM
[4]
  -Log IC50: 4.43
[5]
  IC50: > 100 µM
[6]
  IC50: 55 µM

## c1ccc(N2CCN(c3nc4cccnc4n4cccc34)CC2)cc1
[1]
  IC50: > 100 µM
[2]
  IC50: > 100 µM
[3]
  IC50: > 100 µM
[4]
  -Log IC50: 4.56

## COc1ccc2nc(N3CCN(Cc4ccc(F)cc4)CC3)c3cccn3c2n1
[1]
  IC50: > 100 µM
[2]
  IC50: > 100 µM
[3]
  IC50: > 100 µM
[4]
  -Log IC50: 6.93
[5]
  IC50: > 100 µM
[6]
  IC50: 56.2 µM

## c1ccc(CN2CCN(c3nc4ccc5ncccc5c4n4cccc34)CC2)cc1
[1]
  IC50: > 100 µM
[2]
  IC50: > 100 µM
[3]
  IC50: 97.7 µM
[4]
  -Log IC50: 7.51

## C=CCN1CCN(c2nc3sccc3n3cccc23)CC1
[4]
  -Log IC50: 9.04

## Clc1ccc2c(c1)nc(N1CCN(Cc3ccc4c(c3)OCO4)CC1)c1cccn12
[1]
  IC50: > 100 µM
[2]
  IC50: 46.8 µM
[3]
  IC50: 14.5 µM
[4]
  -Log IC50: 10.09
[5]
  IC50: > 100 µM
[6]
  IC50: 9.55 µM

## c1ccc(CN2CCN(c3ccc4nc(N5CCN(Cc6ccccc6)CC5)c5cccn5c4n3)CC2)cc1
[1]
  IC50: > 100 µM
[2]
  IC50: > 100 µM
[3]
  IC50: > 100 µM
[4]
  -Log IC50: 7.06
[5]
  IC50: > 100 µM
[6]
  IC50: > 100 µM

## Fc1ccc(CN2CCN(c3nc4cc(Cl)ccc4n4cccc34)CC2)cc1
[1]
  IC50: > 100 µM
[2]
  IC50: > 100 µM
[3]
  IC50: > 100 µM
[4]
  -Log IC50: 7.71
[5]
  IC50: > 100 µM
[6]
  IC50: 40.7 µM

## Cc1ccnc2c1nc(N1CCN(Cc3ccc(F)cc3)CC1)c1cccn12
[1]
  IC50: > 100 µM
[2]
  IC50: > 100 µM
[3]
  IC50: 70.8 µM
[4]
  -Log IC50: < 4
